The values that follow come from ChEMBL document CHEMBL4513216, “Probing the Open Global Health Chemical Diversity Library for Multistage-Active Starting Points for Next-Generation Antimalarials” (ACS Infect Dis, 2020).

The series in a line: Toxicity liver stage against HepG2, at 10uM. The format is cell-based. Also noted: test concentration 10 uM, cell line HepG2-A16-CD81EGFP. The conditions noted are these: human, HepG2-A16-CD81EGFP cells; read-out: INHIBITION
The method, boiled down:
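Uninfected HepG2-A16-CD81EGFP cells, 3 × 10^3 per well, 1536-well, plated on prespotted compound at 10 μM final, parasite-free screening media added to match infected plates; puromycin 10 μM positive, DMSO 0.5% negative; run in parallel with 48 h PbLuc assay at 37 °C, 5% CO2; viability by CellTiter-Glo luminescence, normalized to controls.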
Turning to `F[C@@H]1CN(CC2CC2)C[C@@H]1OCc1nc2cnccc2[nH]1`, the cytotoxicity at 10 µM stood at 8.42%.

Consider `COc1cccc2ccn(CC(=O)NC(C)C)c12`, for which the cytotoxicity at 10 µM was -37%.

As for `CCN(CC)CCSc1nnc(N2CCN(c3ccc(F)cc3)CC2)s1`, the cytotoxicity at 10 µM is -5.12%. The value for `O=C1NC(c2ccccc2)=N[C@@]12CC[C@@H]1CN(Cc3cccnc3)C[C@@H]12` was 6.8%; that for `O=C(Cn1nc2c(cc1=O)CSCC2)NC(Cc1ccccc1)C(=O)O` (configuration not stated) was -10.1%; that for `CCc1nc(NCC(=O)N2CCOCC2)c2c(n1)c(C)nn2CC` was 7.05%. For `CNc1ncccc1CN1CCN(C)CC(C(N)=O)C1` (configuration not stated), the cytotoxicity at 10 µM came to 0.106%. On to `CC(C)c1ncc(CN2CCC(O)(c3ccccc3F)CC2)cn1`, for which the cytotoxicity at 10 µM is -0.882%.

As for `Cc1cc2nccc(C3CCCN(C(=O)c4cnccn4)C3)n2n1` (configuration not stated), the cytotoxicity at 10 µM was 10.5%.

On to `Cc1nc(N(C)C)cc(C2(C)CCNCC2)n1`, for which the cytotoxicity at 10 µM was -6.07%. On to `Cc1cnn(CC2CCN(CC(O)c3ccccc3)CC2)c1` (configuration not stated), for which the cytotoxicity at 10 µM was -8.46%. As for `CCC(Sc1ncc(CO)n1C)c1ccccc1` (configuration not stated), the cytotoxicity at 10 µM was -45.3%. For the molecule `Cc1ccc(C)c(-n2ncc(NC(=O)NC3(C)CCOC3)c2C)c1` (configuration not stated), the cytotoxicity at 10 µM was -41.6%.

With `CN(C)CC(O)Cn1cc(NCc2ccc(Br)cc2)cn1` (configuration not stated), the cytotoxicity at 10 µM was found to be 7.48%. In the case of `Cc1cc(CNS(=O)(=O)CCCC#N)ccc1N(C)C`, the cytotoxicity at 10 µM is -5.18%.

Consider `CCc1nnc(C(C)N2CCN(CCC(=O)NC3CC3)CC2)o1` (configuration not stated), for which the cytotoxicity at 10 µM is 16%. Take `Cc1noc(CCCNC(=O)C2CSCN2C(=O)C(C)(C)C)n1` (configuration not stated): the cytotoxicity at 10 µM is -54.4%. As for `COC(=O)CN(C(=O)c1ccc(Cl)cn1)c1cccc(F)c1`, the figure is -8.61%; as for `Cn1cc(CC2CC(=O)N(Cc3ccccc3OC(F)F)C2=O)cn1` (configuration not stated), 2.21%; as for `c1nc(N2CCCC2Cn2cncn2)c2ccsc2n1` (configuration not stated), 14.1%. For the molecule `Cn1cc(N2CCC(NC(=O)c3ccccc3F)C2=O)cn1` (configuration not stated), the cytotoxicity at 10 µM was -1.26%. With `CCC(CC)c1cc(CNC(=O)N2CCC(n3cncn3)CC2)on1`, the cytotoxicity at 10 µM was -4.16%.

On to `Cc1oc(-c2ccsc2)nc1CC(=O)NCC(=O)Nc1cn[nH]c1`, for which the cytotoxicity at 10 µM is -1.36%. Consider `Cc1cc(=O)n2ncnc2n1CC(O)c1ccccc1F` (configuration not stated), for which the cytotoxicity at 10 µM was -13.7%.

Consider `CCc1cnc(CN(C)C2CCN(CCCNS(C)(=O)=O)C2)o1` (configuration not stated), for which the cytotoxicity at 10 µM is -3.4%. For the molecule `Cc1cc(C)n(C2CCCN(C(=O)c3cccc(F)c3F)C2)n1` (configuration not stated), the cytotoxicity at 10 µM is 4.35%.

Turning to `O=C(NCCO)Nc1c(F)cc(F)cc1-c1ccccc1`, the cytotoxicity at 10 µM was -1.99%. As to `O=C(Nc1ccc(CC(=O)N2CCSCC2)cc1)NC1CCCC1`, the cytotoxicity at 10 µM was -7.01%. As for `O=C(Nc1ccc(F)c(-n2cccc2)c1)NC1(CCO)CCOCC1`, the figure is 8.67%; as for `CN(C)c1nc(N)nc(CSCCC(=O)Nc2cccc(Cl)c2)n1`, 0.779%. The value for `O=S(=O)(c1ccccc1)N1CCN(Cc2ccc(F)cc2Br)CC1` was -2.57%; that for `NC(=O)CN1CCC(OCc2ccc(Cl)c(Cl)c2)CC1` was -0.497%; that for `CC(C)(C#N)c1ccc(NS(=O)(=O)CC2CCCCO2)cc1` (configuration not stated) was 0.548%.

Consider `O=C(CNc1ccccc1S(=O)(=O)C(F)F)NCc1ccco1`, for which the cytotoxicity at 10 µM is -53%. The value for `O=C(NCC1(O)CCOC1)NCC1(c2ccccc2Cl)CC1` (configuration not stated) was -45.7%; that for `Cc1ccc(OCC(O)CN(C)CC(=O)NC(C)C)c(C)c1` (configuration not stated) was -7.55%; that for `Cc1nn(C)c(Oc2cccnc2)c1NC(=O)C1CCCO1` (configuration not stated) was -8.78%. For the molecule `CNC(=O)Cc1noc(Cc2cccc(Cl)c2)n1`, the cytotoxicity at 10 µM came to 0.335%. For `CCOCC1CN(C(=O)CC2=CCCCC2)Cc2nnn(C)c21` (configuration not stated), the cytotoxicity at 10 µM was -110%. The value for `CCc1cnc(N2C[C@H]3CCCC(N(C)Cc4ccccn4)[C@H]3C2)nc1` (some centres not stated) was -114%; that for `COCCC(=O)N1CCC2(COCc3cnc(-c4cccnc4)nc32)C1` (configuration not stated) was -115%.

On to `O=C(C1=CCCC1)N1C[C@@H]2COC[C@]2(COc2cccnc2)C1`, for which the cytotoxicity at 10 µM is -5.38%. As for `COCCC(=O)N1CCC2(COCc3c(C)nc(NCC4CC4)nc32)C1` (configuration not stated), the figure is 2.19%. Consider `CCOCC1CN(Cc2cnn(C)c2)Cc2ncn(CC3CC3)c21` (configuration not stated), for which the cytotoxicity at 10 µM was 2.21%.

Regarding `O=C(Cc1ccc(-c2ccccc2)cc1)N1CCOCC(O)C1` (configuration not stated), the cytotoxicity at 10 µM stood at 1.51%. The value for `CCOc1ncccc1CNc1cc(COC)ncn1` was 6.41%; that for `COCc1nc(CNC2CCN(C(C)C)CC2)no1` was 4.04%.

`CN(Cc1cnn(C)c1)c1nccc(-c2cc(C(=O)O)ccn2)n1`: the cytotoxicity at 10 µM is -7.33%. As to `Cc1nc(C(=O)N2CCN(C(=O)C3CCC3)[C@@H]3CS(=O)(=O)C[C@@H]32)cs1`, the cytotoxicity at 10 µM was determined as 12.5%. The value for `Cc1cc(C)c2nc(CN3CCC(C#N)CC3)cc(O)c2c1` was 6.27%; that for `c1c[nH]c(-c2cn(CCSc3cnn[nH]3)nn2)n1` was -47.5%; that for `CCn1cnnc1Cn1cccc(C(F)(F)F)c1=O` was -9.8%.

For the molecule `Cc1nn(C)cc1Cn1c(=O)ccc2ccccc21`, the cytotoxicity at 10 µM was -12.5%. As for `CSCC(=O)N1CCc2c(cnc(C)c2-c2noc(-c3ccco3)n2)C1`, the figure is 2.93%; as for `N[C@@H]1CCN(Cc2ccccc2CS(=O)(=O)c2ccccc2)C[C@H]1O`, -2.58%. The value for `CC(C)c1nc(CN(C)C(=O)CNS(=O)(=O)c2cccs2)no1` was -16.8%. With `O=C1CC(NCc2cccc(O)c2)CN1CCc1cccc(Cl)c1` (configuration not stated), the cytotoxicity at 10 µM is -130%.

Take `O=c1[nH]cccc1-c1nccc(C2(c3ccccc3Cl)CCNCC2)n1`: the cytotoxicity at 10 µM is -6.27%. As for `Cc1cc(N2CCN(C(=O)C(C)n3ccnc3C(C)C)CC2)cc(C)n1` (configuration not stated), the figure is -3.59%; as for `CCOCCC(=O)N1CCCC(CO)(CC2CC2)C1` (configuration not stated), 7.58%; as for `COCCN1CC(c2nc(CC3CCN(C)CC3)no2)CCC1=O` (configuration not stated), 2.06%. For the molecule `O=C(c1cccn1Cc1cccs1)N1CCN2CCCCC2C1` (configuration not stated), the cytotoxicity at 10 µM is -7.42%. As for `OCCN1CCN(Cc2coc(-c3cccc(Cl)c3)n2)CC1`, the figure is -21.6%. The value for `O=C(NCC1CCOC1)N1CCN(Cc2ccc3c(c2)OCO3)CC1` (configuration not stated) was -4.33%; that for `CC(C)c1ncc2c(n1)CN(Cc1nc(-c3ccsc3)no1)CC2` was 2.05%; that for `O=C(NCc1cc[nH]n1)N1CCN(c2ncccn2)CC1` was -3.29%. As for `CCCc1n[nH]c(C2CN(C(=O)c3cccc4[nH]ncc34)CCO2)n1` (configuration not stated), the figure is -2.87%; as for `O=C1NCCN1C1CCN(Cc2coc(-c3ccccc3)n2)CC1`, -1.54%. Take `c1ccc(-n2nc(CNC3CCc4ncnn4C3)c3c2CCC3)cc1` (configuration not stated): the cytotoxicity at 10 µM was -12.9%. For the molecule `CN1CCOC(CNC(=O)COc2ccc(F)cc2F)C1` (configuration not stated), the cytotoxicity at 10 µM is -5.51%. The value for `CCOC1CCN(C(=O)Nc2ccc(=O)n(C)c2)CC1` was -10.4%. As for `Cc1nc(C)n(CC2CCCN(CC(=O)Nc3nnc(C)s3)C2)n1` (configuration not stated), the figure is -18.9%; as for `Cc1occc1C(=O)NCc1cccnc1N(C)C`, -5.89%; as for `c1cncc(CNC2CCc3ncnn3C2)c1` (configuration not stated), -7.91%. For `CC(C)c1nnc(CN2CCN(C(C)c3nc(C4CC4)no3)CC2)o1` (configuration not stated), the cytotoxicity at 10 µM was found to be 3.48%.

For `CN(Cc1nc2ccccc2n1C)CC1CCCN1c1cccnn1` (configuration not stated), the cytotoxicity at 10 µM is -4.41%. As for `COc1cccc(-c2nc(CNCCCn3cccn3)cs2)c1`, the figure is -19.7%. As for `CC(C)c1nn(C)c(N2CCOCC2)c1CNCC(=O)N(C)C`, the figure is -4.3%; as for `CCN(CC)C(=O)C(c1ccccc1)N1CCn2c(C)nnc2C1` (configuration not stated), 5.57%; as for `O=C(CCc1cnn(-c2ccccc2)c1)N1CCCC(n2cccn2)C1` (configuration not stated), 2.1%.

In the case of `O=C(CN1CCC(c2ccnn2CCO)CC1)NCC1CC1`, the cytotoxicity at 10 µM was -3.25%. In the case of `CCn1ccnc1CN1CCOC(CNc2cccnn2)C1` (configuration not stated), the cytotoxicity at 10 µM stood at 0.762%.

In the case of `Cn1cc(CN2CCN(CC3(c4ccccc4)CC3)CC2)cn1`, the cytotoxicity at 10 µM worked out at 2.86%. The value for `Cn1ccnc1CNC(=O)c1cnc(C2CCNCC2)cn1` was -1.31%; that for `Cc1ccccc1OC1CCN(CC(=O)Nc2cnn(C)c2C)CC1` was -8.09%.

As to `c1ccc(CN2CCc3ncnc(C4CCOC4)c3CC2)nc1` (configuration not stated), the cytotoxicity at 10 µM amounted to 8.88%. As for `c1csc(CN2CCC3(CCCN3CC3CC3)CC2)n1`, the figure is 8.22%; as for `Cc1cc(CN2C[C@@H]3COC[C@]3(COCc3csc(C)n3)C2)no1`, 1.17%; as for `O=C(C[C@@H]1COC[C@H]2CN(Cc3ccccn3)C[C@@H]12)N1CCOCC1`, -1.63%. As for `CC(=O)N1CCn2c(-c3ccccc3)cnc2C12CCNCC2`, the figure is 7.43%; as for `CC(C)N1[C@H](Cn2cccn2)C[C@@H]2CN(C3CCOCC3)CC[C@@H]21`, 3.92%. The value for `O=c1cc(CNS(=O)(=O)C2CC2)nc2n1CCCN(CC1CC1)C2` was -104%; that for `COCCN1CCN(Cc2c(C)noc2C)Cc2ccc(C)nc21` was 3.47%. In the case of `CC1c2ncc(CN3CCN(C)CC3)n2CCN1Cc1cnn(C)c1` (configuration not stated), the cytotoxicity at 10 µM worked out at 7.77%. With `CN(C)C(=O)CN1C(=O)CCC12CCN(Cc1cccn1C)CC2`, the cytotoxicity at 10 µM was 6.45%.

In the case of `CC(C)CCN1C[C@@H]2C[C@H](C(=O)Nc3ccccc3)[C@H](C1)O2`, the cytotoxicity at 10 µM was -7.99%.

In the case of `CN(C)C(=O)CN1C[C@H]2CC[C@@H](C1)N(Cc1c(Cl)cncc1Cl)C2`, the cytotoxicity at 10 µM was 6.02%.
